# Measured values reported in ChEMBL document CHEMBL3421562, “Bioactive prenylated xanthones from the young fruits and flowers of Garcinia cowa” (J Nat Prod, 2015).
# Tests used:
# Saccharomyces cerevisiae = assay: Inhibition of Saccharomyces cerevisiae alpha-glucosidase using p-nitrophenyl alpha-D-glucoside as substrate at 100 uM preincubated for 0.5 hrs followed by substrate addition measured after 1 hr by colorimetric method relative to control
# Outline: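 Test compound at 100 μM; enzyme (0.4 U/mL) preincubated with compound 0.5 h at 37 °C in 50 mM K2HPO4−KH2PO4 buffer, 10% DMSO final; reaction started with p-nitrophenyl α-D-glucoside (3 mM), 1 h at 37 °C; stopped with 0.1 M Na2CO3; absorbance read at 405 nm; percent inhibition.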
# [1] = Inhibition of Saccharomyces cerevisiae alpha-glucosidase using p-nitrophenyl alpha-D-glucoside as substrate preincubated for 0.5 hrs followed by substrate addition measured after 1 hr by colorimetric method
# Outline: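 Enzyme (0.4 U/mL) and compound preincubated 0.5 h at 37 °C in 50 mM K2HPO4−KH2PO4 buffer, final DMSO 10%; p-nitrophenyl α-D-glucoside (3 mM) added, further 1 h at 37 °C; terminated with 0.1 M Na2CO3, A405 read immediately as relative hydrolysis rate; IC50 determined; acarbose positive control.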
# Bacillus cereus = assay: Antibacterial activity against Bacillus cereus TISTR 688 by 2-fold serial dilution method; type: functional
# Bacillus subtilis = assay: Antibacterial activity against Bacillus subtilis TISTR 008 by 2-fold serial dilution method; type: functional
# Staphylococcus aureus = assay: Antibacterial activity against Staphylococcus aureus TISTR 1466 by 2-fold serial dilution method; type: functional
# Escherichia coli = assay: Antibacterial activity against Escherichia coli TISTR 780 by 2-fold serial dilution method; type: functional
# Salmonella typhimurium = assay: Antibacterial activity against Salmonella typhimurium TISTR 292 by 2-fold serial dilution method; type: functional, Salmonella enterica subsp. enterica serovar Typhimurium
# Pseudomonas aeruginosa = assay: Antibacterial activity against Pseudomonas aeruginosa TISTR 884 by 2-fold serial dilution method; type: functional
Compound,inhibition (Saccharomyces cerevisiae) [%],IC50 [1] [µM],MIC (Bacillus cereus) [µg/mL],MIC (Bacillus subtilis) [µg/mL],MIC (Staphylococcus aureus) [µg/mL],MIC (Escherichia coli) [µg/mL],MIC (Salmonella typhimurium; Salmonella enterica) [µg/mL],MIC (Pseudomonas aeruginosa) [µg/mL],MIC (Salmonella typhimurium; Salmonella enterica subsp. enterica serovar Typhimurium) [µg/mL]
COc1c(O)cc2oc3cc4c(c(O)c3c(=O)c2c1C/C=C(\C)CCC=C(C)C)C=CC(C)(C)O4,71.7,18.6,64,64,128,64,128,128,–
COc1c(O)cc2oc3cc(O)cc(O)c3c(=O)c2c1C/C=C(\C)CCC=C(C)C [RUBRAXANTHONE],71.2,23.4,4,2,> 128,64,64,64,–
CC(C)=CCCC1(C)C=Cc2c(c(O)cc3oc4cc5c(c(O)c4c(=O)c23)C=CC(C)(C)O5)O1 (stereo not drawn),–,–,64,128,> 128,> 128,64,128,–
CC(C)=CCC/C(C)=C/CC1(C/C=C(\C)CCC=C(C)C)C(=O)C(O)=Cc2oc3cc(O)cc(O)c3c(=O)c21 (stereo not drawn),62.9,36.4,8,8,> 128,> 128,64,128,–
COc1cc2oc3cc(O)c(OC)c(CC=C(C)C)c3c(=O)c2c(O)c1CC=C(C)C,73.1,8.7,16,4,> 128,> 128,128,128,–
COc1c(O)c(CC=C(C)C)c2oc3cc(O)c(CC=C(C)C)c(O)c3c(=O)c2c1CC=C(C)C,–,–,32,32,> 128,> 128,128,128,–
CN[C@H](CC(C)C)C(=O)N[C@H]1C(=O)N[C@@H](CC(N)=O)C(=O)N[C@H]2C(=O)N[C@H]3C(=O)N[C@H](C(=O)N[C@H](C(=O)O)c4cc(O)cc(O)c4-c4cc3ccc4O)[C@H](O)c3ccc(c(Cl)c3)Oc3cc2cc(c3O[C@@H]2O[C@H](CO)[C@@H](O)[C@H](O)[C@H]2O[C@H]2C[C@](C)(N)[C@H](O)[C@H](C)O2)Oc2ccc(cc2Cl)[C@H]1O [VANCOMYCIN],–,–,0.25,0.25,0.25,–,–,–,–
CC(C)=CCC/C(C)=C\CC1(C/C=C(\C)CCC=C(C)C)C(=O)C(O)=Cc2oc3cc(O)cc(O)c3c(=O)c21 (stereo not drawn),75.8,55.3,8,8,64,64,64,128,–
COc1cc2oc3cc4c(c(O)c3c(=O)c2c(CC=C(C)C)c1OC)C=CC(C)(C)O4,62.2,26.2,128,128,> 128,> 128,64,128,–
COc1c(O)cc2oc3cc4c(c(O)c3c(=O)c2c1CC=C(C)C)C=CC(C)(C)O4 [MANGOSTANIN],70.1,34.6,4,8,64,> 128,128,128,–
COc1cc2oc3cc(OC)c(CC=C(C)C)c(O)c3c(=O)c2c(CC=C(C)C)c1O,56.4,–,128,128,> 128,> 128,128,128,–
GENTAMICIN,–,–,–,–,–,0.25,–,2,0.125
COc1cc2c(=O)c3c(O)c4c(cc3oc2cc1O)OC(C)(CCC=C(C)C)C=C4 (stereo not drawn),–,–,32,64,> 128,> 128,128,128,–
C[C@H]1O[C@H](O[C@H]2[C@H](O)[C@@H](O)[C@@H](O[C@H]3[C@H](O)[C@@H](O)C(O)O[C@@H]3CO)O[C@@H]2CO)[C@H](O)[C@@H](O)[C@@H]1N[C@H]1C=C(CO)[C@@H](O)[C@H](O)[C@H]1O (stereo partly drawn) [ACARBOSE],–,8,–,–,–,–,–,–,–
COc1cc2oc3cc(O)c4c(c3c(=O)c2c(O)c1CC=C(C)C)CCC(C)(C)O4,–,–,128,–,128,> 128,128,> 128,–
COc1cc2c(=O)c3c(O)c(C/C=C(\C)CCC=C(C)C)c(O)cc3oc2cc1O [COWAXANTHONE],–,–,64,64,> 128,> 128,128,128,–
COc1cc2oc3cc(OC)c(OC)c(CC=C(C)C)c3c(=O)c2c(O)c1CC=C(C)C,53.8,–,> 128,128,128,64,128,128,–
CC(C)=CCC/C(C)=C/CC1(CC=C(C)C)C(=O)C(O)=Cc2oc3cc(O)cc(O)c3c(=O)c21 (stereo not drawn) [GARCINIANONE A],66.7,34,4,2,64,64,64,128,–
COc1c(O)cc2oc3cc(O)c(CC=C(C)C)c(O)c3c(=O)c2c1CC=C(C)C [MANGOSTIN],72,7.8,8,8,64,64,64,128,–
CC(C)=CCC/C(C)=C\CC1(CC=C(C)C)C(=O)C(O)=Cc2oc3cc(O)cc(O)c3c(=O)c21 (stereo not drawn) [GARCINIANONE B],69.1,11.7,2,2,64,64,64,128,–
COc1cc2oc3cc(O)c4c(c3c(=O)c2c(O)c1CC=C(C)C)C=CC(C)(C)O4,50.8,–,128,128,128,> 128,128,128,–
COc1cc2oc3cc4c(c(O)c3c(=O)c2c(CC=C(C)C)c1O)C=CC(C)(C)O4,–,–,128,128,> 128,> 128,128,128,–
